Results from PMC10052233 (JACS Au, 2023).

How the values were obtained:
di-Zn-NDM-1 [1] = biological target: T1, di-Zn-NDM-1 (Klebsiella pneumoniae, UniProt C7C422); assay: 1H-15N TROSY-HSQC and 19F NMR titration of di-Zn-NDM-1 with inhibitors; format: binding; conditions: di-Zn-NDM-1, 298 K
apo-NDM-1 [2] = biological target: T2, apo-NDM-1 (Klebsiella pneumoniae, UniProt C7C422); assay: 1H-15N TROSY-HSQC and 19F NMR titration of apo-NDM-1 with inhibitors; format: binding; conditions: apo-NDM-1, 298 K
T2 sequence (C7C422 36-270): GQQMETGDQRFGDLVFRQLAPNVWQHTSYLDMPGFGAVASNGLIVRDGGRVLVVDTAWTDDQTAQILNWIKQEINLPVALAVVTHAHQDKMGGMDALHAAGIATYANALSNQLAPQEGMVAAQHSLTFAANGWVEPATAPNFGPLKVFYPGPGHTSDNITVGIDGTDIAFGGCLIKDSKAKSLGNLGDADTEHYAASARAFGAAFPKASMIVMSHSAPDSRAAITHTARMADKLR

di-Zn-NDM-1 [3] = biological target: T1, di-Zn-NDM-1; assay: 19F NMR titration, dissociation constant with di-Zn-NDM-1; format: binding
Procedure, shortened: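 NDM-1 (residues 36−270) carrying a C-terminal His6 tag, expressed in E. coli BL21 (DE3) and purified by Ni2+-affinity and size-exclusion chromatography. di-Zn protein, 0.1−0.3 mM, titrated with test compound at ratios chosen so the protein was mostly bound. 19F spectra recorded at each ratio. Kd derived from titration of the residue Y229 signal.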

apo-NDM-1 [4] = biological target: T2, apo-NDM-1; assay: Thermal stability by circular dichroism, apo-NDM-1; conditions: CD, ellipticity at 208 nm; apo-NDM-1 alone 46.1 °C
di-Zn-NDM-1 [5] = biological target: T1, di-Zn-NDM-1; assay: Thermal stability by circular dichroism, di-Zn-NDM-1

T1 sequence (C7C422 36-270): as above

Molecule	changes of 1H-15N TROSY-HSQC / 19F spectra upon titration (di-Zn-NDM-1 [1])	changes of 1H-15N TROSY-HSQC / 19F spectra upon titration (apo-NDM-1 [2])	Kd (di-Zn-NDM-1 [3]) [µM]	Tm of ebselen-bound apo-NDM-1 (apo-NDM-1 [4]) [°C]	Tm of ebselen-bound di-Zn-NDM-1 (di-Zn-NDM-1 [5]; CD, ellipticity at 208 nm, di-Zn-NDM-1 alone 53.9 °C) [°C]	Tm lower than that of di-Zn-NDM-1 (di-Zn-NDM-1 [5]; ebselen-bound di-Zn-NDM-1 vs di-Zn-NDM-1)
O[C@@H](CS)[C@@H](O)CS (racemic) [DTT, dithiothreitol]	large chemical shift changes	No changes	30	–	–	–
OCC(S)CS (stereo not drawn) [2,3-dimercapto-1-propanol]	large chemical shift changes	No changes	712	–	–	–
CC(CS)C(=O)O (stereo not drawn) [3-mercaptoisobutyric acid]	large chemical shift changes	No changes	–	–	–	–
c1ccc(CN(Cc2ccccn2)Cc2ccccn2)nc1 [TPA, tris-picolylamine]	significant changes	only minute chemical shift changes	–	–	–	–
N[C@@H](C(=O)N[C@@H]1C(=O)N2C(C(=O)O)=C(Cl)CS[C@H]12)c1ccccc1 [cefaclor]	almost all of the cross-peaks in the 2D TROSY-HSQC spectra disappear	almost all of the cross-peaks in the 2D TROSY-HSQC spectra disappear	–	–	–	–
O=C(O)c1cc[c]([Hg][Cl])cc1 [chloromercuribenzoic acid, 4-chloromercuribenzoic acid]	almost all of the cross-peaks in the 2D TROSY-HSQC spectra disappear	almost all of the cross-peaks in the 2D TROSY-HSQC spectra disappear	–	–	–	–
O=C(O)c1cccc(C(=O)O)n1 [dipicolinic acid]	significant changes	only minute chemical shift changes	–	–	–	–
O=c1c2ccccc2[se]n1-c1ccccc1 [ebselen]	almost all of the cross-peaks in the 2D TROSY-HSQC spectra disappear	almost all of the cross-peaks in the 2D TROSY-HSQC spectra disappear	–	46.1	48.4	about 5.5 °C
c1cnc2c(c1)ccc1cccnc12 [phenanthroline]	significant changes	only minute chemical shift changes	–	–	–	–
O=C(O)CNC(=O)C(CS)Cc1ccccc1 (stereo not drawn) [thiorphan]	large chemical shift changes	No changes	–	–	–	–
CC(S)C(=O)NCC(=O)O (stereo not drawn) [tiopronin]	large chemical shift changes	No changes	121	–	–	–
colloidal bismuth subcitrate [CBS]	no changes	shifted significantly	–	–	–	–
